Results: ChEMBL document CHEMBL4177561, “Development of Selective, Orally Active GPR4 Antagonists with Modulatory Effects on Nociception, Inflammation, and Angiogenesis” (J Med Chem, 2017)

Columns and labels:
[1] = Clearance in Sprague-Dawley rat at 1 mg/kg, iv; assay type: ADME, organism-based; conditions: in vivo
Outline: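 Female Sprague-Dawley rats with femoral artery and vein catheters received a single iv dose of 1 mg/kg in NMP:PEG200 (30:70). Clearance is the mean ± SD of four animals.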

[2] = tested on: Rattus norvegicus; assay: Dose normalized AUC in Sprague-Dawley rat at 3 mg/kg, po; assay type: ADME, organism-based; conditions: in vivo
Outline: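 Catheterized female Sprague-Dawley rats received a single oral dose of 3 mg/kg as a suspension in CMC:water:Tween 80 (0.5:99:0.5). This followed a 48 h wash-out after iv dosing in the same animals.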

[3] = Drug level in blood of FVB mouse chamber implant model at 30 mg/kg, po bid for 4 days measured at 16 hrs on day 4; conditions: read-out: Drug uptake
[4] = Drug level in blood of FVB mouse chamber implant model at 30 mg/kg, po bid for 4 days measured at 2 hrs on day 4; conditions: read-out: Drug uptake
[5] = Drug level in blood of methylated BSA and complete Freund's adjuvant sensitized Lewis rat antigen-induced arthritis model at 30 mg/kg, po bid for 7 days and measured 2 hrs post dose; assay type: ADME, organism-based; conditions: read-out: Drug uptake
Outline: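 Lewis rat AIA model, 30 mg/kg po bid. Blood concentration was measured on day 7 at 2 h post dose. Values are the mean of n = 5.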

Row | SMILES | clearance [1] [mL/min/kg] | AUC/dose [2] [µmol·h/L] | concentration at 16 h [3] [nM] | concentration at 2 h [4] [µM] | concentration at 2 h [5] [µM]
1 | CCc1nn2c(C)cc(C)nc2c1Cc1ccc(-c2nnc(C3CCNCC3)o2)cc1 | 6 | 6.7 | 90 | 9.03 | –
2 | CCc1nn2c(C)cc(C)nc2c1Cc1ccc(/C=C/CN2CCNC(=O)C2)cc1 | 4 | 13.6 | – | – | 23
3 | CCc1nn2c(C)cc(C)nc2c1Cc1ccc(CCC(O)C2CCNCC2)cc1 (centres undefined) | 31 | 0.49 | – | – | –

Continued, in another order:

Row | clearance [1] [mL/min/kg] | AUC/dose [2] [µmol·h/L] | concentration at 16 h [3] [nM] | concentration at 2 h [4] [µM] | SMILES | concentration at 2 h [5] [µM]
4 | 49 | 0.53 | – | – | CCc1nn2c(C)cc(C)nc2c1Cc1ccc(CCCC2(O)CCNCC2)cc1 | –
5 | 29 | 1.1 | – | – | CCc1nn2c(C)cc(C)nc2c1Cc1ccc(CCCN2CCN(C(C)C)CC2)cc1 | –
6 | 12 | 3.2 | – | – | CCc1nn2c(C)cc(C)nc2c1Cc1ccc(/C=C/CN2CCN(C(C)C)CC2)cc1 | –
7 | 11 | 5.1 | – | – | CCc1nn2c(C)cc(C)nc2c1Cc1ccc(/C=C/CN2CCN(C[C@@H](O)CO)CC2)cc1 | –
8 | 28 | 1.2 | – | – | CCc1nn2c(C)cc(C)nc2c1Cc1ccc(CCC(=O)N2CCNCC2)cc1 | –
